Screening data as filed in PubChem.
This is a sample that favours compounds with a hit; in the whole collection about 3.5% have one here.
MrgX1 antagonist: human MrgX1 receptor antagonism, primary screen; B-score at 10 µM; Q96LB2; MRGX1-HEK293 calcium flux, Fluo-4, BAM8-22 antagonism; stronger effect = lower value; 310,000 tested, 1.3% active;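 active = calcium-response B-score plate-corrected more than 3 library SD below zero, starting fluorescence within 5 deviations, no agonist response on first addition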;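 note: peak minus trough fluorescence over baseline after final BAM8-22 challenge near maximal dose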
Target sequence (Q96LB2 whole entry, looked up): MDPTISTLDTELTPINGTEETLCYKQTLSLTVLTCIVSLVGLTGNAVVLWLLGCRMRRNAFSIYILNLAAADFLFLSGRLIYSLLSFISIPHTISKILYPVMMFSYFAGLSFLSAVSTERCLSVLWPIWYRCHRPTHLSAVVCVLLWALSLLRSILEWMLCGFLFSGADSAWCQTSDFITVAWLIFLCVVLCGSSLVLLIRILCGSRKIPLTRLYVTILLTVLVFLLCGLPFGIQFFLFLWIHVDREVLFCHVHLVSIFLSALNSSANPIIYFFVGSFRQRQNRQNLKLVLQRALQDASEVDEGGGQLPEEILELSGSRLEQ
RGS4 block: human RGS4 inhibition; 310,000 tested, 0.45% active; P49798; B-score at 10 µM; HEK293 M3R/RGS4 inducible, Fluo-4 calcium flux; stronger effect = higher value; triggered by carbachol at its EC20;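 active = B-score, a plate-corrected calcium signal, over three deviations above library mean, with baseline fluorescence within five deviations of library mean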;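 note: RGS4 expression induced by doxycycline in cells with stable M3 receptor; B-score is computed from the integrated fluorescence ratio over baseline after carbachol; higher B-score means a larger calcium signal and so more RGS4 inhibition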
Target sequence (P49798 whole entry, looked up): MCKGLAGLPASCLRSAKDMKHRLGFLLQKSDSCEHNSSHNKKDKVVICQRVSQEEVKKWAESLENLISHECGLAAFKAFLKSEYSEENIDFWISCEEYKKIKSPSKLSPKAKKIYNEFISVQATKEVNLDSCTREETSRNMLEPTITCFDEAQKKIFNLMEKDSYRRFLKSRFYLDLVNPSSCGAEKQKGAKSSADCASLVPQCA
RGS4 act: RGS4 potentiation or activation; HEK293 M3R/inducible RGS4, carbachol calcium flux Fluo4; stronger effect = lower value; 310,000 tested, 0.92% active; B-score at 10 µM;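 active = B-score of the integrated calcium signal more than 4 SD below the library mean, with starting fluorescence not abnormally high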;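 note: negative B-score means reduced calcium response which marks RGS4 activation or potentiation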
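Assay system: Inducible-RGS4 HEK293 cells carrying M3 receptor | Schedule: Compound preincubation 20 min at room temperature before agonist | Signal: Kinetic calcium fluorescence imaging with Fluo4-AM dye, 2 µM | Read-out basis: B score from integrated fluorescence ratio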
MrgX1 PAM: human MrgX1 positive allosteric modulation, primary screen; MrgX1-HEK293, Fluo-4 calcium flux, FDSS; stronger effect = higher value; Q96LB2; 310,000 tested, 0.63% active; B-score at 10 µM; AID 588675;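 active = plate-corrected calcium response at least 3 library SD above typical, normal starting fluorescence, not activating the receptor alone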;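 note: compound read alongside a low EC10 to EC30 dose of BAM8-22 agonist; peak minus trough fluorescence over baseline measured at the second addition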
MrgX1 agonist: activates human MrgX1 receptor signaling | Q96LB2 | MrgX1-HEK293 cells, Fluo-4 calcium fluorescence, agonist mode; stronger effect = higher value | B-score at 10 µM | 310,000 tested, 0.44% active | AID 588627;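 active = calcium response B-score plate-corrected fluorescence ratio at least 3 library SD, with starting fluorescence B-score inside 5 SD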
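Assay system: stable human MrgX1 HEK293 cell line. Quantity: 15,000 cells per well. Schedule: cells plated overnight, dye loaded 0.5 h 37 °C, 0.5 h room temperature. Detection: Fluo-4 NW calcium-flux fluorescence, kinetic read. Read-out basis: peak-minus-minimum fluorescence over baseline, converted to B scores. Control set: positive and negative control wells on each plate.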
Active calls of the source: *; i = inactive; . = no result shown.

SMILES	MrgX1 antagonist	RGS4 block	RGS4 act	MrgX1 PAM	MrgX1 agonist
CC(=O)Nc1ccc(NC(=O)CCC(=O)OCC(=O)c2ccc(C)c([N+](=O)[O-])c2)cc1	-5.6*	i	i	i	i
Cc1cc(C)n(C(=O)N(c2ccccc2)c2ccccc2)n1	i	i	i	i	i
O=C1Nc2ccccc2/C1=C/c1cccnc1	i	i	i	i	i
N#C/C(=C\c1ccc(-c2ccccc2C(=O)O)o1)c1nc2ccccc2[nH]1	i	i	i	i	27*
CC(C)OCCCNC(=O)c1cc2c(=O)n(C)c3ccccc3c2n1C	i	i	i	i	i
CC1CCN(CCCCOc2ccc(C(=O)c3ccccc3)cc2)CC1	i	i	-9.6*	i	i
OC(c1cc(-c2ccc(C(F)(F)F)cc2)nc(C(F)(F)F)c1)C1CCCCN1 (stereo not given)	-5.4*	i	-7.8*	i	i
CC(=O)N1N=C(c2ccccc2)CC1c1cn(Cc2ccccc2)c2ccccc12 (stereo not given)	-4.6*	i	i	i	i
COC1=C(Nc2ccc(OC)cc2)C(=O)c2ccccc2C1=O	i	i	i	7.8*	i
CC(C)(C)c1cc(O)c(C(C)(C)C)cc1O	i	i	-8.5*	i	41*
COc1cccc(N/C(SC)=C(/C#N)C(=O)NCc2cccs2)c1	i	i	-7.5*	i	i
CCOC(=O)c1[nH]c2ccc(Br)cc2c1NC(=O)CCN1CCCC(C)C1 (stereo not given)	i	i	-8.6*	i	i
CCOC(=O)c1sc(Nc2ccccc2)nc1C	i	i	i	i	i
CCCCn1nc(C(=O)Oc2ccc3c(C)cc(=O)oc3c2)c2ccccc2c1=O	-6.6*	i	i	i	i
CCOC(=O)CC1CCCCN1C(=O)c1ccc2nc(CCOC)oc2c1 (stereo not given)	i	i	i	i	i
CC(C)N1C(=O)CCC1C(=O)N1CCC(Cc2ccccc2)CC1 (stereo not given)	-5.9*	i	i	i	i
CCCCC(C(=O)NC1CCCC1)N(C(=O)c1snc(C(N)=O)c1N)c1ccc(F)cc1 (stereo not given)	i	i	i	i	i
CC(NC(=O)/C=C/c1ccco1)c1nc2ccccc2n1Cc1c(Cl)cccc1Cl (stereo not given)	i	i	i	i	i
CC(=O)Oc1c(C)cc(Cl)cc1C(=O)Nc1ccc([N+](=O)[O-])cc1Cl	-5*	i	i	i	i
COc1ccc(C(C(=O)NC(C)(C)C)N(C(=O)CNC(=O)c2cccs2)c2cccnc2)cc1OC (stereo not given)	i	i	i	i	i
Cc1ccc(C)c(-c2cc(C(=O)Nc3cccnc3)c3ccccc3n2)c1	i	i	-7.6*	i	i
COc1ccc(OC)c(CN2CCN(C(=O)CCC(=O)c3cccs3)CC2)c1	i	i	i	i	i
CCCCN(C(=O)c1cccc(S(=O)(=O)N2CCOCC2)c1)c1c(N)n(CCC)c(=O)[nH]c1=O	i	i	i	9.4*	i
COC(=O)CC1=C(C(=O)OC)C(c2cccc(OCC(N)=O)c2)C(C#N)=C(N)O1 (stereo not given)	i	i	i	i	34*
CCO[C@@H]1OC(C(=O)O)=C[C@H](c2ccc(Br)cc2)[C@H]1CCCO	i	i	i	i	i
SMILES	MrgX1 antagonist	RGS4 block	RGS4 act	MrgX1 PAM	MrgX1 agonist
COc1ccccc1-c1c(C(F)(F)F)oc2cc(OC(=O)c3cccc([N+](=O)[O-])c3C)ccc2c1=O	i	i	i	i	i
CCCOc1cc(N(CC)CC)ccc1/C=C(/C#N)c1nc2ccc(C)cc2[nH]1	i	i	i	12*	i
O=[N+]([O-])c1ccc(Cl)c(S(=O)(=O)Nc2ccc(-c3ccc(N4CCOCC4)nn3)cc2)c1	i	i	i	i	i
COc1ccc(C=O)cc1Cn1c(C)cc(C)c(C#N)c1=O	i	i	i	i	i
COc1ccc(C2C(C#N)=C(N)OC(C(C)(C)C)=C2C#N)cc1OC (stereo not given)	i	i	i	i	i
CCn1ncc2c(OCc3ccc(C#N)cc3)cc(C)nc21	i	i	i	i	i
CC(C)OC(=O)c1cc2c(=O)[nH]c(C(Cl)(Cl)Cl)nc2o1	i	i	i	i	i
CCCc1ccc(OCc2ccc(C(=O)NN)o2)c(OC)c1	-5.3*	i	i	i	i
CCCNC(=O)Cn1c(=O)/c(=C\c2ccc(-c3cccc([N+](=O)[O-])c3)o2)s/c1=C\C(=O)C(C)(C)C	-6.8*	i	i	i	i
CCc1ccc(OCC(=O)NNC(=S)NC(=O)C2CCCCC2)c(Br)c1	-8.9*	i	i	i	i
CCOC(=O)c1cccc(N/C=C/C(=O)c2ccc(OC)c(OC)c2)c1	i	i	-8.3*	i	i
CN(C)S(=O)(=O)c1cc(NC(=O)c2cc(=O)[nH]c3ccccc23)ccc1Cl	i	i	i	i	i
Cc1nn(-c2ccccc2)c2c1C(c1ccc(Cl)cc1)N(c1ccccc1)C(=O)N2 (stereo not given)	i	i	i	i	i
CC1CCN(CCCCOc2ccc(F)cc2)CC1	i	i	i	i	i
O=C(Nc1nc(-c2ccccc2)cs1)c1ccco1	i	i	i	i	i
Cc1ccc(NC(=O)C2C3/C=C\CCCCC32)cc1 (stereo not given)	i	i	i	i	i
O=[N+]([O-])c1ccc(-c2csc(N3CCCCCC3)n2)cc1	i	i	i	9.1*	i
CCCCn1c(SCC(N)=O)nc2ccc(N3CCOCC3)cc2c1=O	i	i	i	i	i
CC(C)c1ccc2c(c1)C(N1CCNCC1)Cc1ccc(F)cc1S2 (stereo not given)	i	i	-8.7*	i	i
COc1ccc(CC(=O)N(C)CC(=O)Nc2cccc(F)c2)cc1S(=O)(=O)N1CCOCC1	-5.3*	i	i	i	i
CC1=CC(=O)C=C(C)C1=NOc1ccc([N+](=O)[O-])cc1	i	i	i	i	33*
CCN1CCN(c2nn3c(=O)c4ccccc4nc3c3ccccc23)CC1	i	i	-8.6*	i	i
CCOC(=O)C[C@H]1c2ccccc2S(=O)(=O)N1c1cccc(OC)c1	i	i	i	i	i
C=CCn1c(SCC(=O)c2cc(C)n(C(C)COC)c2C)nc2sc(C)c(C)c2c1=O (stereo not given)	i	i	-7.5*	i	i
CC1=NN(c2ccc(Br)cc2)C(=O)/C1=C/c1ccc(-c2ccccc2C(=O)O)o1	i	i	i	9.3*	i
Cc1ccc2cc(CN(CC3CCCO3)C(=O)c3cccs3)c(=O)[nH]c2c1 (stereo not given)	i	i	i	i	i
